Laboratory results published in ChEMBL document CHEMBL5058577, “EUbOPEN Chemogenomics Library 2 (Multiplex)” (2022).

Tested on: U2OS
Assay: Multiplex assay against U2OS
Type: toxicity, cell-based
Details: human
Outline: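 Cells stained live at seeding with Hoechst33342, BioTracker Green Microtubule Cytoskeleton Dye, MitoTracker Red and Annexin V Alexa Fluor 680 were imaged on a CQ1 microscope at 37°C and 5% CO2 after compound addition. Their classification by CellPathfinder machine-learning gating ran from Hoechst high-intensity objects versus normal cells, to healthy, pyknosed or fragmented nuclei among normal cells, to mitotic or apoptotic among pyknosed cells. Tubulin, mitochondrial-mass and membrane-permeability phenotypes are per cents of healthy-nucleus cells.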

[1] = 12 h, 1 µM, compound concentration 1 uM, replicate 1
[2] = 12 h, 1 µM, compound concentration 1 uM, replicate 2
[3] = 12 h, 10 µM, compound concentration 10 uM, replicate 1
[4] = 12 h, 10 µM, compound concentration 10 uM, replicate 2
[5] = 24 h, 1 µM, compound concentration 1 uM, replicate 1
[6] = 24 h, 1 µM, compound concentration 1 uM, replicate 2
[7] = 24 h, 10 µM, compound concentration 10 uM, replicate 1
[8] = 24 h, 10 µM, compound concentration 10 uM, replicate 2
[9] = 48 h, 1 µM, compound concentration 1 uM, replicate 1
[10] = 48 h, 1 µM, compound concentration 1 uM, replicate 2
[11] = 48 h, 10 µM, compound concentration 10 uM, replicate 1
[12] = 48 h, 10 µM, compound concentration 10 uM, replicate 2

Oc1c(CN2CCN(c3ccccn3)CC2)cc(Cl)c2cccnc12
Population Apoptotic (%) [1]: 95% | Population Fragmented Nuclei (%) [1]: 24% | Population Healthy Nuclei (%) [1]: 64% | Population Hoechst High Intensity Objects (%) [1]: 1% | Population Membrane Permeable-Phenotype (%) [1]: 3% | Population Mitochondria Different-Phenotype (%) [1]: 1% | Population Mitotic Cells (%) [1]: 4% | Population Normal (%) [1]: 98% | Population Pyknosed Nuclei (%) [1]: 10% | Population Tubulin-Different-Phenotype (%) [1]: 2% | Total Cell Count [1]: 237 | Population Apoptotic (%) [2]: 100% | Population Fragmented Nuclei (%) [2]: 16% | Population Healthy Nuclei (%) [2]: 78% | Population Membrane Permeable-Phenotype (%) [2]: 13% | Population Mitochondria Different-Phenotype (%) [2]: 4% | Population Mitotic Cells (%) [2]: 0% | Population Pyknosed Nuclei (%) [2]: 5% | Population Tubulin-Different-Phenotype (%) [2]: 8% | Total Cell Count [2]: 93 | Population Apoptotic (%) [3]: 84% | Population Fragmented Nuclei (%) [3]: 31% | Population Healthy Nuclei (%) [3]: 56% | Population Hoechst High Intensity Objects (%) [3]: 2% | Population Membrane Permeable-Phenotype (%) [3]: 12% | Population Mitochondria Different-Phenotype (%) [3]: 28% | Population Mitotic Cells (%) [3]: 15% | Population Normal (%) [3]: 97% | Population Pyknosed Nuclei (%) [3]: 11% | Population Tubulin-Different-Phenotype (%) [3]: 8% | Total Cell Count [3]: 229 | Population Apoptotic (%) [4]: 87% | Population Fragmented Nuclei (%) [4]: 18% | Population Healthy Nuclei (%) [4]: 68% | Population Hoechst High Intensity Objects (%) [4]: 1% | Population Membrane Permeable-Phenotype (%) [4]: 6% | Population Mitochondria Different-Phenotype (%) [4]: 35% | Population Mitotic Cells (%) [4]: 12% | Population Normal (%) [4]: 98% | Population Pyknosed Nuclei (%) [4]: 13% | Population Tubulin-Different-Phenotype (%) [4]: 11% | Total Cell Count [4]: 118 | Population Apoptotic (%) [5]: 88% | Population Fragmented Nuclei (%) [5]: 29% | Population Healthy Nuclei (%) [5]: 64% | Population Hoechst High Intensity Objects (%) [5]: 1% | Population Membrane Permeable-Phenotype (%) [5]: 3% | Population Mitochondria Different-Phenotype (%) [5]: 2% | Population Mitotic Cells (%) [5]: 11% | Population Normal (%) [5]: 98% | Population Pyknosed Nuclei (%) [5]: 6% | Population Tubulin-Different-Phenotype (%) [5]: 2% | Total Cell Count [5]: 270 | Population Apoptotic (%) [6]: 100% | Population Fragmented Nuclei (%) [6]: 7% | Population Healthy Nuclei (%) [6]: 87% | Population Membrane Permeable-Phenotype (%) [6]: 9% | Population Mitochondria Different-Phenotype (%) [6]: 3% | Population Mitotic Cells (%) [6]: 0% | Population Pyknosed Nuclei (%) [6]: 5% | Population Tubulin-Different-Phenotype (%) [6]: 7% | Total Cell Count [6]: 97 | Population Apoptotic (%) [7]: 90% | Population Fragmented Nuclei (%) [7]: 27% | Population Healthy Nuclei (%) [7]: 63% | Population Hoechst High Intensity Objects (%) [7]: 4% | Population Membrane Permeable-Phenotype (%) [7]: 10% | Population Mitochondria Different-Phenotype (%) [7]: 14% | Population Mitotic Cells (%) [7]: 9% | Population Normal (%) [7]: 95% | Population Pyknosed Nuclei (%) [7]: 9% | Population Tubulin-Different-Phenotype (%) [7]: 7% | Total Cell Count [7]: 238 | Population Apoptotic (%) [8]: 100% | Population Fragmented Nuclei (%) [8]: 29% | Population Healthy Nuclei (%) [8]: 58% | Population Hoechst High Intensity Objects (%) [8]: 3% | Population Membrane Permeable-Phenotype (%) [8]: 9% | Population Mitochondria Different-Phenotype (%) [8]: 40% | Population Mitotic Cells (%) [8]: 0% | Population Normal (%) [8]: 96% | Population Pyknosed Nuclei (%) [8]: 12% | Population Tubulin-Different-Phenotype (%) [8]: 6% | Total Cell Count [8]: 127 | Population Apoptotic (%) [9]: 94% | Population Fragmented Nuclei (%) [9]: 25% | Population Healthy Nuclei (%) [9]: 67% | Population Hoechst High Intensity Objects (%) [9]: 3% | Population Membrane Permeable-Phenotype (%) [9]: 6% | Population Mitochondria Different-Phenotype (%) [9]: 3% | Population Mitotic Cells (%) [9]: 5% | Population Normal (%) [9]: 96% | Population Pyknosed Nuclei (%) [9]: 7% | Population Tubulin-Different-Phenotype (%) [9]: 3% | Total Cell Count [9]: 276 | Population Apoptotic (%) [10]: 87% | Population Fragmented Nuclei (%) [10]: 14% | Population Healthy Nuclei (%) [10]: 77% | Population Hoechst High Intensity Objects (%) [10]: 1% | Population Membrane Permeable-Phenotype (%) [10]: 7% | Population Mitochondria Different-Phenotype (%) [10]: 1% | Population Mitotic Cells (%) [10]: 12% | Population Normal (%) [10]: 98% | Population Tubulin-Different-Phenotype (%) [10]: 5% | Total Cell Count [10]: 111 | Population Apoptotic (%) [11]: 96% | Population Fragmented Nuclei (%) [11]: 32% | Population Healthy Nuclei (%) [11]: 57% | Population Hoechst High Intensity Objects (%) [11]: 2% | Population Membrane Permeable-Phenotype (%) [11]: 11% | Population Mitochondria Different-Phenotype (%) [11]: 19% | Population Mitotic Cells (%) [11]: 3% | Population Normal (%) [11]: 97% | Population Pyknosed Nuclei (%) [11]: 10% | Population Tubulin-Different-Phenotype (%) [11]: 7% | Total Cell Count [11]: 275 | Population Apoptotic (%) [12]: 100% | Population Fragmented Nuclei (%) [12]: 38% | Population Healthy Nuclei (%) [12]: 42% | Population Hoechst High Intensity Objects (%) [12]: 4% | Population Membrane Permeable-Phenotype (%) [12]: 12% | Population Mitochondria Different-Phenotype (%) [12]: 41% | Population Mitotic Cells (%) [12]: 0% | Population Normal (%) [12]: 95% | Population Pyknosed Nuclei (%) [12]: 19% | Population Tubulin-Different-Phenotype (%) [12]: 8% | Total Cell Count [12]: 144
